System: MS2 coat protein
Test: apparent Kd, MS2 coat protein; higher = weaker binding; RNA-MaP array; FMN 200 µM where present
How it was run: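 On Illumina sequencing-chip clusters, designs were transcribed by stalled E. coli RNA polymerase and titrated with SNAP-549-labelled MS2 coat protein (0.7 or 1.5 nM, doubling to 3 µM), without and then with constant ligand, in 100 mM Tris-HCl pH 7.5, 80 mM KCl, 4 mM MgCl2, BSA, DTT, yeast tRNA and Tween-20. Apparent Kd is the median of filtered per-cluster curve fits to green signal normalised to red-channel RNA signal and control-cluster median Fmax.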

[1] = designed as: OFF switch for flavin mononucleotide, no ligand
[2] = ligand present: flavin mononucleotide, designed as: OFF switch for flavin mononucleotide
[3] = designed as: ON switch for flavin mononucleotide, no ligand
[4] = ligand present: flavin mononucleotide, designed as: ON switch for flavin mononucleotide

| Sequence | apparent Kd [1] | apparent Kd [2] | apparent Kd [3] | apparent Kd [4] |
| --- | --- | --- | --- | --- |
| UUUUUAUAACAAGGAUAUACUAAACAUGAGGAUCACCCAUGUAAUAUUAUGAGUGAGAGAGAUAAGUAGAAGGUGUAUUAUUUU | 100 nM | 137 nM | – | – |
| GCAAAGCCUGACAUGAGGAUCACCCAUGUUAGAUUGUUAUGUCAGGAUAUUGUCUAGACACUAGACAAGAAGGGAUGCUUUGCA | – | – | 386 nM | 38.4 nM |
| AUGCUUCACACAGGAUAUACAUGAGGAUCACCCAUGUGUCCAAAGUAGCCGACACGAGCUACGCGGUAGAAGGGUGUGAAGCAU | 18.6 nM | 52.2 nM | – | – |
| GUAGUACAUGAGGAUCACCCAUGUGUGGGCGCGUGAGGAUAUGUCCGUACCUGGCGUACGAUAGAAGGCAUGGUGC | – | – | 53.3 nM | 28.4 nM |
| GGAGCGAGCACAGGAUAUAAGCUAACGGUUAGUUUAGAAGGGUGGGAUCAGACAUGAGGAUCACCCAUGUGUGUUUUUGCUCCA | – | – | 128 nM | 314 nM |
| UGAUCUAUGUAGAAGGCCCAUAUCUAUAUUUAGGGAGGAUAUACAUGAGGAUCACCCAUGUAUAGAGCGGGUGGACCCGUCACU | 74.1 nM | 185 nM | – | – |
| CAUGUACGUGAGGAUAUGGUGGCGACGAGCCGGCUAGAAGGCACAACAUGAGGAUCACCCAUGUCUUGGAUCUA | 114 nM | 374 nM | – | – |
| UUGAAGAAUUAAGGAUAUUGAAUACAUAUGUUAAACAUGAGGAUCACCCAUGUGGGUUGCGGUAUCGAGAAGGUAAAUUACUAG | – | – | 83 nM | 78.7 nM |
| UAAUCUCAGAUAGGAUAUAUAGGAUAACUUAAGACCUAACAUGAGGAUCACCCAUGUGAUUAUUCGUAGAAGGAUCAAUGACCC | – | – | 189 nM | 200 nM |
| UAAAUUUUGUAAGGAUAUACACGAGAUUCAAGUGUAGAAGGUACUUACAUGAGGAUCACCCAUGUAUACAUGGAUCAUAGAUAU | – | – | 305 nM | 63.9 nM |
| GACUGCUGAGGAUAUACAUGAGGAUCACCCAUGUGCUUCAGUAUCGAAAGAUACAUUGGUAGAAGGUGGUAGUC | 13.4 nM | 21.4 nM | – | – |
| AUUGAUGUUGAGGAUAUGCUUUUAUUUAUAAUAGCAGAAGGCGAUACAUGAGGAUCACCCAUGUUCAUGGUUUU | 24.9 nM | 33.6 nM | – | – |
| AGUCCACAUGAGGAUCACCCAUGUCUGGAGAAGACAGGAUAUAAGGAAAAAAAAAAAAACUUAGAAGGGUCAAAAA | – | – | 128 nM | 69.7 nM |
| AAAAAAAAAAGAGAGGAUAUCCAAAAAAAAACAUGAGGAUCACCCAUGUAAAAAAAAAAAAAAUGGGAGAAGGCUCAAAAAAAAAA | – | – | 89.7 nM | 23.2 nM |
| GGUACCAUCACAGGAUAUGCUAUGGUUUCCGUAGCAGAAGGGUGAUAACAUGAGGAUCACCCAUGUGGUACCGGGCGUGAGCCC | – | – | 741 nM | 201 nM |
| GAUACACAUGAGGAUCACCCAUGUCGUAUGACAUGAGGAUAUGUACAGACUUCGGUCUGUACAGAAGGCAUGUGUC | – | – | 115 nM | 199 nM |
| UAUACUUACGAAGGAUAUGGUUACAUGAGGAUCACCCAUGUAUGUAUGUUGAUCGUGUAUCUUAACCAGAAGGUCGUCACUAUA | 44.9 nM | 56.5 nM | – | – |
| GUUGUUUCUGAGGAUAUUAUUUUAUUCGAUUGAUAAGAAGGCAGUACAUGAGGAUCACCCAUGUGGGUUGUUUG | 60.6 nM | 122 nM | – | – |
| GCGGUACAUGAGGAUCACCCAUGUCAGGAUAUCCGCUGUUUGUCGUUUGGCGGGCGGUGGAGAAGGGACCUCGC | 90 nM | 93 nM | – | – |

| Sequence | apparent Kd [1] | apparent Kd [2] | apparent Kd [3] | apparent Kd [4] |
| --- | --- | --- | --- | --- |
| AAGAGGAAAGCAGGAUAUCUAUAGGCUCCUUAACAUGAGGAUCACCCAUGUAGAGAAGGGCUAAGACCGACUCUUCGGAGUUGG | 8.69 nM | 25.3 nM | – | – |
| AAAUAGAUCCGAGGAUAUACAAUCCGGAAACGGUACAUGAGGAUCACCCAUGUAGAAGGCGGAUCUACAGGUACUAAAGUAAAA | 10.8 nM | 10.8 nM | – | – |
| UGUUUUGAAGUAGGAUAUCAACACACAUGAGGAUCACCCAUGUUAGAUGUGGAUGUUGUAUGUUAUGAGAAGGACUUCGAUUCG | 25.6 nM | 95.4 nM | – | – |
| GGCUUAAACACAGGAUAUGGCCUCAGAGUAAGGCCAGAAGGGUGAAGUUCUCAUACAUGAGGAUCACCCAUGUCAAGGAGGCUA | – | – | 521 nM | 204 nM |
| UACAUGUGAGGAUAUGUACGAAGCCCGGCUGGGCCUCGCAGGCAGAAGGCACAUGAGGAUCACCCAUGUGACCG | 15.9 nM | 53.4 nM | – | – |
| AAUACACAUGAGGAUCACCCAUGUCAGGAUAUGCGGAAUAAGACUUUGGUCGAUAAAUGUAGAAGGGACGUUUA | 34.3 nM | 33.4 nM | – | – |
| AUUUGAAUCGUAGGAUAUCGCUUAAAUUUACCACGAGAAGGACGAACAUGAGGAUCACCCAUGUAUCAUGGUGUAGAUAAUUUG | 68.2 nM | 249 nM | – | – |
| UGAUCCCAUGUCAGGAUAUAGAGGCGGUAGCCUGGCUAGAAGGGACAUGAGGAUCACCCAUGUCGGUUCUUGCC | 35.5 nM | 21.3 nM | – | – |
| AUUUGACACGUAGGAUAUCGCUCAAAUUUAACACGAGAAGGACGAACAUGAGGAUCACCCAUGUAACAUGGAGUAGUUUAUUUG | 76.6 nM | 111 nM | – | – |
| AAAUAAAGGACUAAGGAUAUAUCACAUGAAACAUGAGGAUCACCCAUGUAAUAAUACAAAGGGUGAUAGAAGGUAGUCCACAAACA | – | – | 55.7 nM | 20.5 nM |
| GCAGGUCGAGGAUAUACAUGAGGAUCACCCAUGUAGAUCAACCAGCGAUAGCUGGAAUGUAGAAGGUGACCUGC | 15.7 nM | 29.4 nM | – | – |
| UUAAACGCAGGAUAUACAUUUUUUUUAUUAUCCUCAUAAAUACAUGAGGAUCACCCAUGUAGAAGGGCGAAAUU | 239 nM | 210 nM | – | – |
| AAUGGGUGUGUGAGGAUAUACGAUGGCAGUUGCCAGUAGAAGGUACAUGAGGAUCACCCAUGUGUCCAAAAGUG | 13.2 nM | 16 nM | – | – |
| GUACUCAUGUAAGGAUAUGCAGCCGAAACGGCUGCAGAAGGUACUAUAAUACAUGAGGAUCACCCAUGUCAAAAUAAAAUAGUU | – | – | 116 nM | 35.4 nM |
| GCGCUUAUACAGAAGGCCAUAUACAUGAGGAUCACCCAUGUUAUUUGGUGGAGGAUAUGUUUAUUAUUACAGGUAGAUGAGCGC | – | – | 6.3 nM | 5.72 nM |
| AACACGUGAGGAUAUACAUGAGGAUCACCCAUGUUGGUACAAUCCUGUCCGACUAUCCGUAGAAGGCAUUGACU | 38.7 nM | – | – | – |
| UUUACAUGAGGAUCACCCAUGUAUAGAACGGUUAAUUAAAGUGAGGAUAUACAUAAUUUUAUAUUGUAGAAGGCACUGGGUACA | – | – | 14.3 nM | 17.5 nM |
| CCAGCGUAUGUGAGGAUAUGCUGGUCCUUGGAUCAGCAGAAGGCACAUGAGGAUCACCCAUGUAGAGACGUUGG | 27 nM | 29.8 nM | – | – |
| AGCUGGUGACAGCAUCCAUCAAAACAUGAGGAUCACCCAUGUAGAAGGCUGUACGGUUACCGUACAGAGGAUAUACAAUGAUGC | 13.8 nM | 31.8 nM | – | – |

| Sequence | apparent Kd [1] | apparent Kd [2] | apparent Kd [3] | apparent Kd [4] |
| --- | --- | --- | --- | --- |
| GCUGCAUAGGCAGGAUAUGCAAAAGCAGAUGCAAAGCAUCUGCAAGAAACAUGAGGAUCACCCAUGUAGAAGGGCCUGUGCAGU | 21.4 nM | 20.2 nM | – | – |
| CGAGUGUAAGGAUAUUCGGCACUAGGGACCACCCUAGUGUAGAAGAAGGUACAUGAGGAUCACCCAUGUGGUUA | 369 nM | 428 nM | – | – |
| GUUGUUUCUGAGGAUAUUAUUUUUUUCGAUUGAUAAGAAGGCAGUACAUGAGGAUCACCCAUGUGGGUUGUCUG | 37.2 nM | 150 nM | – | – |
| GACGGGAAUGAGAAGGGUCACAUGAGGAUCACCCAUGUGCUCUUCGCCGUGACAGGAUAUCAUUGCCGCCAGGUUAGAUUUUUG | 7.87 nM | 22.3 nM | – | – |
| CGCGAACAUGAGGAUCACCCAUGUGGGUGGAACGUAGGAUAUACGCAGGUCUUUAAAACGGUAGAAGGACGUUCGC | – | – | 452 nM | 159 nM |
| UCGCGGUGAGGAUAUAGGUCAAUGCAGGGUCACCAGAUUGCCUAGAAGGCACAUGAGGAUCACCCAUGUGGUAG | 49 nM | 157 nM | – | – |
| GUUAUAAAGGUAGGAUAUAGUAUUAUAAUUAAAUUAGAAGGAUCUCACAUGAGGAUCACCCAUGUAAGAGGAUCACCCAUGUAG | 20.7 nM | 15.9 nM | – | – |
| AGACGACAACAUGAGGAUCACCCAUGUUCUAGUUUAGAGUCGCAGGAUAUGACUUCGAAGCUUAGUCAGAAGGGUGAAUUCACA | – | – | 37.8 nM | 51 nM |
| UGGUUGUGAGGAUAUCCAAUAUAUGACAUGAGGAUCACCCAUGUUUCCACUCGUACCUCCGGAGAAGGCACUUGGU | 33.4 nM | 28.4 nM | – | – |
| AACAAACAUGAGGAUCACCCAUGUCAGGAUAUCGAAACAACAAACAACAAACAACAAACGAGAAGGGACAACAA | 25.6 nM | 28.3 nM | – | – |
| GCACUGGAUGUAGGAUAUCAGGACGAUAAGUCCUGAGAAGGACAUGAGGAUCACCCAUGUGAAAAUUCCAGUGCAAAUAAUAUA | 13 nM | 19.1 nM | – | – |
| CAGUGCAAUGUAGGAUAUGCUCAGGAUAACUGAGCAGAAGGACAUGAGGAUCACCCAUGUCAAAUGAAAGAUAAUAAAGCACUG | 14.3 nM | 17.8 nM | – | – |
| CAGCACUGUCGAGAGGAUAUGCGGUGAUGGACAUGAGGAUCACCCAUGUUAGCGACAGCAUCACGGCAGAAGGCUCUGCUGCUGC | – | – | 59.4 nM | 16.9 nM |
| UUGGACGUCGUAGGAUAUGUAGGAUAUUCCUACAUGAGGAUCACCCAUGUUGGCAUGGAAGAAGGACAGAAGGACGAUGUCCAU | – | – | 158 nM | 4.94 nM |
| GCUGCGCGAGGAUAUGCGGUUUGCGCUGUGGCCCGUGGCGUACAUGAGGAUCACCCAUGUAGAAGGCGUGUGGG | 22.9 nM | 23.3 nM | – | – |
| CCGGAAAUGAAGGAUAUAGGCGUCGAUAGACUCCUAGAAGGUCAUACAUGAGGAUCACCCAUGUGUCCUACCGG | 16.5 nM | 29.8 nM | – | – |
| AGCGGCGCGGGCCACCGCAGGACCAGAAGGACAUGAGGAUCACCCAUGUAGCAGAACAGGGCGGUGUAGGAUAUGGCAGGCUCG | 22.5 nM | 51.6 nM | – | – |
| UUGGACGUCGUAGGAUAUGUAGGAUAUUCCUACAUGAGGAUCACCCAUGUUGACAUGGAAGAAGGAAAGAAGGACGAUGUCCAU | – | – | 496 nM | 303 nM |

Reference: the EternaBench riboswitch data
